Results gathered from unrelated publications.
Compare with care: the assays were run in different laboratories.
Chrna7: Neuronal acetylcholine receptor subunit alpha-7 (Chrna7, Rattus norvegicus, UniProt Q05941)
ache: Acetylcholinesterase (ache, Electrophorus electricus, UniProt O42275)

Structure (SMILES) | target | assay | setting | IC50 [µM]
CCCCCCCCCC(=O)N[C@@H](CCCN=C(N)N)C(=O)N[C@H](C(=O)N[C@@H](CCCCN)C(=O)N[C@@H](CCCN=C(N)N)C(=O)CCl)C(C)C | Furin (FURIN, Homo sapiens, UniProt P09958) | enzyme activity, inhibitor |  | 0.00134
COc1ccc2[nH]c3c(c2c1)CCN(C)CC3 | Chrna7 | ion current, antagonist, two-electrode voltage clamp | oocytes | 11.4
CNC(=O)c1ccc(-c2cnn3ccc(C(=O)N(C)c4ccc(Cl)c(C(=O)O)c4)cc23)cc1 | Ephrin type-A receptor 4 (EPHA4, Homo sapiens, UniProt P54764) | enzyme activity, inhibitor |  | > 30
C#CCN(C)CCCOc1cccc(CN(C)c2c3c(nc4ccc(C)cc24)CCCC3)c1 | ache | enzyme activity, inhibitor, Ellman |  | 5.36
COc1ccc2c3c([nH]c2c1)CCN(C)CC3 | Chrna7 | ion current, antagonist, two-electrode voltage clamp | oocytes | 10.2
CC(C)C[C@H](NC(=O)[C@H]1O[C@@H]1C(=O)O)C(=O)NCCCCN=C(N)N | Pro-cathepsin H (Homo sapiens, UniProt P09668) | enzyme activity, inhibitor |  | 0.025
CNC(=O)c1ccc(-c2cnn3ccc(C(=O)N(C)c4ccc(Cl)c(C(=O)OC)c4)cc23)cc1 | Tyrosine-protein kinase receptor UFO (AXL, Homo sapiens, UniProt P30530) | enzyme activity, inhibitor |  | > 30
C#CCN(C)CCCCCCCCOc1cccc(CN(C)c2c3c(nc4ccc(C)cc24)CCCC3)c1 | ache | enzyme activity, inhibitor, Ellman |  | 32.2
